Test results published in ChEMBL document CHEMBL1136798, “Synthesis and pharmacological characterization of a series of geometrically constrained 5-HT(2A/2C) receptor ligands” (J Med Chem, 2003).
Active and inactive are the calls of the source.

How the values were obtained:
Rattus norvegicus [1] = species on record: Rattus norvegicus; assay: Maximum 5-HT stimulation was determined […]; format: functional
Outline: (§1)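 Rat 5-HT2A-expressing cells at 70% confluency were labelled for 18-20 h with 1.0 µCi/mL [3H]-myo-inositol. They were pretreated for 15 min with 10 µM pargyline/10 mM LiCl, then exposed to drug for 30 min at 37 °C. Formic acid stopped the reaction. [3H]inositol phosphates were separated on Dowex-1 columns. Efficacy is expressed relative to serotonin.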

[2] = target: T1, 5-hydroxytryptamine receptor 2A (Rattus norvegicus, UniProt P14842); assay: Tested for its ability to activate phospholipase c by quantification of IP3 at cloned rat 5-hydroxytryptamine 2A receptor; outline: as §1
[3] = target: T2, 5-hydroxytryptamine receptor 1A (Homo sapiens, UniProt P08908); assay: Tested in vitro for its ability to bind to 5-hydroxytryptamine 1A receptor using [3H]8-OH-DPAT as radioligand
T2 sequence (P08908 whole entry): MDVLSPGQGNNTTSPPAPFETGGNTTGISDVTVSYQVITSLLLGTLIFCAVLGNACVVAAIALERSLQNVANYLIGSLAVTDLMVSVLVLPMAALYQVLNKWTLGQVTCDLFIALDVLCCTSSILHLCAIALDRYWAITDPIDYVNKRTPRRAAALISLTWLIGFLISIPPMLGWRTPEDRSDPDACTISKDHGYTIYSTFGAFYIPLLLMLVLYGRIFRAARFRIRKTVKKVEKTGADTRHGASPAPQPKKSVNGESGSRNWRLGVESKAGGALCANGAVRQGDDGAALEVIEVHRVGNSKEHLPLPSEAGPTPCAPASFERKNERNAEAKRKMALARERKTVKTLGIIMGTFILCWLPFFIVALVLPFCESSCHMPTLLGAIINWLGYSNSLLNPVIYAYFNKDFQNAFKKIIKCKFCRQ
Outline: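 Human 5-HT1A receptor stably expressed in cells, used as harvested pellets. Competition used 2.0 nM [3H]-8-OH-DPAT in Tris/EDTA/MgCl2 buffer at pH 7.4, for 60 min at 25 °C. Nonspecific binding was defined with 10 µM 5-HT. Bound label was collected by filtration and counted by scintillation.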

[4] = target: T1, 5-hydroxytryptamine receptor 2A; assay: In vitro binding to 5-hydroxytryptamine 2A receptor using [125 I]-DOI
Outline: (§2)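 Stably transfected cells expressing the rat 5-HT2A or rat 5-HT2C receptor were harvested as frozen pellets. Nonspecific binding was set with 10 µM cinanserin (5-HT2A) or 10 µM mianserin (5-HT2C). Bound label was collected on PEI-soaked GF/B filters and counted by scintillation.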

[5] = target: T3, 5-hydroxytryptamine receptor 2C (Rattus norvegicus, UniProt P08909); assay: In vitro binding to 5-hydroxytryptamine 2C receptor using [125 I]-DOI; outline: as §2
T3 sequence (P08909 whole entry): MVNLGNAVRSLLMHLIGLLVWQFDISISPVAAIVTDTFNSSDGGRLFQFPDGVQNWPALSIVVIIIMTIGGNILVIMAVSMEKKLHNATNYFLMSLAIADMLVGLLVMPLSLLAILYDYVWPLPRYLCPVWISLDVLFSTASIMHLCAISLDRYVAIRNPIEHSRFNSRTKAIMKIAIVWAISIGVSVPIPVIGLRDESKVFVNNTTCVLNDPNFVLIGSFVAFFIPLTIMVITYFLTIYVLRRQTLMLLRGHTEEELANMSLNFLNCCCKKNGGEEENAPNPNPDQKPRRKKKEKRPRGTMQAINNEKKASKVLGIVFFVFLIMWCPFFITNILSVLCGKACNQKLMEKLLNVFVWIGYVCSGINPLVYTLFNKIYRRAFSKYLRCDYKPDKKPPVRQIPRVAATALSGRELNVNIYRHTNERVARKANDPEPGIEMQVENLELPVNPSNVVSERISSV

[6] = target: T1, 5-hydroxytryptamine receptor 2A; assay: (§3) Tested for its ability to activate phospholipase C by quantification of IP3 at cloned rat 5-hydroxytryptamine 2A receptor
Outline: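 They were pretreated for 15 min with 10 µM pargyline/10 mM LiCl, then exposed to drug for 30 min at 37 °C. Formic acid stopped the reaction. [3H]inositol phosphates were separated on Dowex-1 columns. Efficacy is expressed relative to serotonin.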

Rattus norvegicus [7] = species on record: Rattus norvegicus; assay: Maximum 5-HT stimulation was determined at 10 uM […]; format: functional
Rattus norvegicus [8] = species on record: Rattus norvegicus; assay: Compound was tested for effective dose in LSD trained rats; format: functional
Rattus norvegicus [9] = species on record: Rattus norvegicus; assay: Compound was tested for effective dose in DOI trained rats; format: functional
[10] = target: T1, 5-hydroxytryptamine receptor 2A; assay: Tested in vitro for its ability to bind to 5-hydroxytryptamine 2A receptor using [125 I]-DOI as radioligand
Outline: as §2, with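 “pellets. Competition used 0.20 nM [125I]-DOI in 50 mM Tris, 0.1 mM EDTA, 10 mM MgCl2, pH 7.4, for 60 min at 25 °C.” for “pellets.”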

[11] = target: T1, 5-hydroxytryptamine receptor 2A; assay: as §3; outline: as §1; remark: listed apart in the source
Rattus norvegicus [12] = assay: Compound was tested for effective dose in LSD trained rats; Partial substitution at 1-6 uM/Kg (0.36-[…]); format: functional, organism-based
Rattus norvegicus [13] = assay: Compound was tested for effective dose in DOI trained rats; Partial substitution at 1-6 uM/Kg (0.36-[…]); format: functional, organism-based

T1 sequence (P14842 whole entry): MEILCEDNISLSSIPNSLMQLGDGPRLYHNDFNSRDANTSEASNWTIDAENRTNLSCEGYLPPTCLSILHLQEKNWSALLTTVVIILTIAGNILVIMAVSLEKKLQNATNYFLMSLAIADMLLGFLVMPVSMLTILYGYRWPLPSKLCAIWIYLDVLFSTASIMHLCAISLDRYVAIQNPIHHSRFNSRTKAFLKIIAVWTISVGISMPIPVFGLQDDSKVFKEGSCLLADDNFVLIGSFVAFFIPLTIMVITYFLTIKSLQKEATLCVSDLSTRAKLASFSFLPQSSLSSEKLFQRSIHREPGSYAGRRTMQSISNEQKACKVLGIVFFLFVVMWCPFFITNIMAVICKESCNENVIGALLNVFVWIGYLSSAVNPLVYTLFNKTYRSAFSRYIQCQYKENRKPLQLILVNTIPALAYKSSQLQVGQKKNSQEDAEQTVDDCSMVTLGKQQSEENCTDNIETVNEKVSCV

SMILES	Max (Rattus norvegicus [1]) [%]	Ki [3] [nM]	Ki [4] [nM]	Ki [5] [nM]	EC50 [6] [nM]	also measured
COc1cc(CCN)cc(OC)c1OC [MESCALINE]	92	–	–	–	–	EC50 [2]: 2600 nM
COc1cc(Br)c2c3c1C[C@H](N)C[C@@H]3CO2 (relative stereo)	63	960	16	4	2090	–
COc1ccc2c3c1[C@H](CN)CC[C@@H]3CO2	–	3000	700	59	–	–
COc1ccc2c3c1[C@H](CN)CC[C@H]3CO2	–	1000	310	34	–	–
COc1cc(Br)c2c3c1[C@H](CN)CC[C@@H]3CO2	49	520	8.7	2.8	1100	–
COc1ccc2occ3c2c1[C@H](CN)CC3	–	860	200	11	> 10000	Max (Rattus norvegicus [7]): 10%
CCN(CC)C(=O)[C@@H]1C=C2c3cccc4[nH]cc(c34)C[C@H]2N(C)C1 [LYSERGIDE]	22	–	–	–	–	–
COc1cc(CC(C)N)c(OC)cc1Br (configuration not stated) [BROLAMFETAMINE]	79	–	–	–	–	ED50 (Rattus norvegicus [8]): 1.06 µmol/kg; ED50 (Rattus norvegicus [9]): 0.091 µmol/kg
COc1cc(Br)c2c3c1[C@H](CN)CC[C@H]3CO2	37	550	–	4.9	–	Ki [10]: 9.3 nM; EC50 [11]: 340 nM
COc1cc(Br)c2occ3c2c1[C@H](CN)CC3	33	105	2.6	1.1	120	PS (Rattus norvegicus [12]): Partially active; PS (Rattus norvegicus [13]): Partially active
CN(C)CCc1c[nH]c2cccc(O)c12 [PSILOCIN]	46	–	25	–	2300	–
